Test results published in ChEMBL document CHEMBL1154117, “Synthesis and evaluation of a novel series of quinoline derivatives with immunosuppressive activity” (Bioorg Med Chem, 2009).

Tests used:
Splenocyte [1] = experiment: Immunosuppressive activity against concanavalin A-induced BALB/c mouse splenocytes assessed as inhibition of [3H]thymidine incorporation at 1 uM by liquid scintillation counting; format: functional
[2] = Immunosuppressive activity in BALB/c mouse splenocytes assessed as inhibition of concanavalin A-induced cell proliferation at 30 uM after 48 hrs by MTT assay; format: functional; settings: Splenocyte
In short: (§1)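 Spleen cells (5 × 10⁵) from male BALB/c mice aged 6–8 weeks, erythrocytes lysed, stimulated with ConA 5 μg/mL in RPMI-1640/10% FBS. Compounds diluted from DMSO stock. ConA-stimulated cells used as control. Proliferation read by MTT added 4 h before end of culture, SDS/DMF lysis for 6 h, absorbance at 570 nm.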

[3] = Immunosuppressive activity in BALB/c mouse splenocytes assessed as inhibition of concanavalin A-induced cell proliferation at 10 uM after 48 hrs by MTT assay; format: functional; settings: Splenocyte; in short: as §1
Splenocyte [4] = experiment: Immunosuppressive activity against concanavalin A-induced BALB/c mouse splenocytes assessed as inhibition of [3H]thymidine incorporation at 30 uM by liquid scintillation counting; format: functional
[5] = Immunosuppressive activity in BALB/c mouse splenocytes assessed as inhibition of concanavalin A-induced cell proliferation at 100 uM after 48 hrs by MTT assay; format: functional; settings: Splenocyte; in short: as §1
[6] = Cytotoxicity against BALB/c mouse splenocytes at 10 uM after 48 hrs by MTT assay; format: cell-based, Splenocyte; settings: read-out: INH
In short: (§2)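 BALB/c spleen single-cell suspension, erythrocytes depleted with Tris-buffered NH4Cl (0.155 M NH4Cl, 16.5 mM Tris, pH 7.2). Cells cultured in RPMI-1640 with 10% FBS and compound diluted from DMSO stock (0.1% DMSO in control). Medium-alone cells served as control. MTT (5 mg/mL) added 4 h before end of culture, then SDS/DMF lysis buffer (pH 7.2) for 6 h. Absorbance read at 570 nm and growth inhibition % calculated.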

T-cell [7] = experiment: Immunosuppressive activity against concanavalin A-induced BALB/c mouse splenocytes assessed as T-cells activation at 10 uM after 24 hrs by FACS assay; format: functional
In short: (§3)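 Male BALB/c splenocytes (6–8 weeks), 5 × 10⁵, stimulated with ConA 5 μg/mL, with or without compound. After 24 h, cells washed twice in cold PBS and stained with CD25-FITC and CD4-APC for 30 min at 4 °C. Washed again and analysed by flow cytometry as the CD4+CD25+/CD4+ percentage.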

T-cell [8] = experiment: Immunosuppressive activity against concanavalin A-induced BALB/c mouse splenocytes assessed as T-cells activation at 1 uM after 24 hrs by FACS assay; format: functional; in short: as §3
[9] = Cytotoxicity against BALB/c mouse splenocytes at 30 uM after 48 hrs by MTT assay; format: cell-based, Splenocyte; settings: read-out: INH; in short: as §2
T-cell [10] = experiment: Immunosuppressive activity against concanavalin A-induced BALB/c mouse splenocytes assessed as T-cells activation at 3 uM after 24 hrs by FACS assay; format: functional; in short: as §3
T-cell [11] = experiment: Immunosuppressive activity against concanavalin A-induced BALB/c mouse splenocytes assessed as T-cells activation at 30 uM after 24 hrs by FACS assay; format: functional; in short: as §3
[12] = Cytotoxicity against BALB/c mouse splenocytes at 100 uM after 48 hrs by MTT assay; format: cell-based, Splenocyte; settings: read-out: INH; in short: as §2
Splenocyte [13] = experiment: Immunosuppressive activity against concanavalin A-induced BALB/c mouse splenocytes assessed as inhibition of [3H]thymidine incorporation at 10 uM by liquid scintillation counting; format: functional
[14] = Immunosuppressive activity in BALB/c mouse splenocytes assessed as inhibition of concanavalin A-induced cell proliferation at 1 uM after 48 hrs by MTT assay; format: functional; settings: Splenocyte; in short: as §1

COc1cc(OC)c2c(OC(=O)c3ccccc3I)ccnc2c1
inhibition at 1 µM (Splenocyte [1]): 8.2%
inhibition at 30 µM [2]: 90.6%
inhibition at 10 µM [3]: 63%
inhibition at 30 µM (Splenocyte [4]): 87.1%
inhibition at 100 µM [5]: 93%
cytotoxicity at 48 h, 10 µM [6]: 14.3%
Activity (T-cell [7]): 90.04%
Activity (T-cell [8]): 93.1%
cytotoxicity at 48 h, 30 µM [9]: 26.5%
Activity (T-cell [10]): 91.87%
Activity (T-cell [11]): 83.23%
cytotoxicity at 48 h, 100 µM [12]: 54.7%
inhibition at 10 µM (Splenocyte [13]): 47.5%

COc1cc(OC)c2c(OC(=O)c3c(Cl)cccc3Cl)ccnc2c1
inhibition at 1 µM (Splenocyte [1]): 34.7%
inhibition at 30 µM [2]: 94.6%
inhibition at 10 µM [3]: 94%
inhibition at 30 µM (Splenocyte [4]): 99.2%
inhibition at 100 µM [5]: 94.3%
cytotoxicity at 48 h, 10 µM [6]: 10.9%
Activity (T-cell [7]): 59.64%
Activity (T-cell [8]): 92.96%
cytotoxicity at 48 h, 30 µM [9]: 52.7%
Activity (T-cell [10]): 88.8%
Activity (T-cell [11]): 19.41%
cytotoxicity at 48 h, 100 µM [12]: 83.4%
inhibition at 10 µM (Splenocyte [13]): 97.8%

COc1cc(OC)c2c(OC(=O)c3ccccc3[N+](=O)[O-])ccnc2c1
inhibition at 1 µM (Splenocyte [1]): 10.2%
inhibition at 30 µM [2]: 75.2%
inhibition at 10 µM [3]: 38.6%
inhibition at 30 µM (Splenocyte [4]): 64.6%
inhibition at 100 µM [5]: 90.5%
cytotoxicity at 48 h, 10 µM [6]: 10.7%
Activity (T-cell [7]): 92.75%
Activity (T-cell [8]): 94.79%
cytotoxicity at 48 h, 30 µM [9]: 32%
Activity (T-cell [10]): 94.01%
Activity (T-cell [11]): 86.19%
cytotoxicity at 48 h, 100 µM [12]: 33.4%
inhibition at 10 µM (Splenocyte [13]): 21.1%

COc1cc(OC)c2c(OC(=O)c3ccccc3C)ccnc2c1
inhibition at 1 µM (Splenocyte [1]): 2.2%
inhibition at 30 µM [2]: 91.4%
inhibition at 10 µM [3]: 70.3%
inhibition at 30 µM (Splenocyte [4]): 94.6%
inhibition at 100 µM [5]: 92.2%
cytotoxicity at 48 h, 10 µM [6]: 9.4%
Activity (T-cell [7]): 85.45%
Activity (T-cell [8]): 93.81%
cytotoxicity at 48 h, 30 µM [9]: 53.9%
Activity (T-cell [10]): 92.54%
Activity (T-cell [11]): 75.65%
cytotoxicity at 48 h, 100 µM [12]: 64%
inhibition at 10 µM (Splenocyte [13]): 55.4%

COc1cc(OC)c2c(OC(=O)c3ccccc3Br)ccnc2c1
inhibition at 1 µM (Splenocyte [1]): 4.8%
inhibition at 30 µM [2]: 85.7%
inhibition at 10 µM [3]: 51.2%
inhibition at 30 µM (Splenocyte [4]): 85.4%
inhibition at 100 µM [5]: 93.3%
cytotoxicity at 48 h, 10 µM [6]: 9.8%
Activity (T-cell [7]): 93.63%
Activity (T-cell [8]): 94.92%
cytotoxicity at 48 h, 30 µM [9]: 22.5%
Activity (T-cell [10]): 93.23%
Activity (T-cell [11]): 86.21%
cytotoxicity at 48 h, 100 µM [12]: 29.2%
inhibition at 10 µM (Splenocyte [13]): 42%

COc1cc(OC)c2c(OS(=O)(=O)c3ccc(C)cc3)ccnc2c1
inhibition at 1 µM (Splenocyte [1]): 12.9%
inhibition at 30 µM [2]: 94.7%
inhibition at 10 µM [3]: 82.3%
inhibition at 30 µM (Splenocyte [4]): 98.9%
inhibition at 100 µM [5]: 94.2%
cytotoxicity at 48 h, 10 µM [6]: 6.2%
Activity (T-cell [7]): 68.39%
Activity (T-cell [8]): 85.74%
cytotoxicity at 48 h, 30 µM [9]: 5.4%
Activity (T-cell [10]): 81.66%
Activity (T-cell [11]): 13.7%
cytotoxicity at 48 h, 100 µM [12]: 13.2%
inhibition at 10 µM (Splenocyte [13]): 87.7%

C/C=C/C[C@@H](C)[C@@H](O)[C@H]1C(=O)N[C@@H](CC)C(=O)N(C)CC(=O)N(C)[C@@H](CC(C)C)C(=O)N[C@@H](C(C)C)C(=O)N(C)[C@@H](CC(C)C)C(=O)N[C@@H](C)C(=O)N[C@H](C)C(=O)N(C)[C@@H](CC(C)C)C(=O)N(C)[C@@H](CC(C)C)C(=O)N(C)[C@@H](C(C)C)C(=O)N1C [CYCLOSPORINE]
inhibition at 1 µM [14]: 86.4%
Activity (T-cell [8]): 35.14%
